According to paper PMC9532533 (Acta Pharmaceutica Sinica. B, 2022):

Legend:
32D KIT V559D cells = test: Antiproliferation assay, 32D KIT V559D cells; assay type: cell-based, murine; details: Mus musculus, read-out: GI50, V559D
[1] = test system: 32D KIT V559D/V654A cells; test: Antiproliferation assay, 32D KIT V559D/V654A cells; assay type: cell-based, murine; details: Mus musculus, read-out: GI50, V559D/V654A
[2] = test system: 32D KIT V559D/N822K cells; test: Antiproliferation assay, 32D KIT V559D/N822K cells; assay type: cell-based, murine; details: Mus musculus, read-out: GI50, V559D/N822K
32D cells = test: Antiproliferation assay, normal parent 32D cells; assay type: cell-based, murine; details: Mus musculus, read-out: 32D cells (GI50, nmol/L)
[3] = test system: phosphorylation of KIT^D816V and downstream STAT3 and ERK; test: Western blot of KIT signaling in 32D KIT^D816V cells; assay type: cell-based, murine; details: 4-h treatment
Pharmacokinetics in mice = assay type: in vivo, male ICR (CD-1) mice; details: male, ICR (CD-1), mouse, plasma; for AUC(0-t) / half-life: po, 10 mg/kg
Method in brief: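 Male ICR (CD-1) mice, n = 3 per route, each given a single dose of test compound: 2 mg/kg i.v. or 10 mg/kg p.o. Plasma drug levels measured by LC/MS/MS, and key PK parameters derived from these concentration data.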

32D KIT^D816V xenografts = test: In vivo antitumor efficacy, 32D KIT^D816V xenograft; set-up: species or system nude mice; details: i.g., BID × 12; for mortality and body weight loss: whole period of treatment

| Structure (SMILES) | GI50 (32D KIT V559D cells) | GI50 [1] | GI50 [2] | GI50 (32D cells) | inhibition of phosphorylation of KIT^D816V and downstream STAT3 and ERK [3] | bioavailability (Pharmacokinetics in mice; oral, 10 mpk) | AUC(0-t) (Pharmacokinetics in mice) | half-life (Pharmacokinetics in mice) | TGI (tumor growth inhibition) (32D KIT^D816V xenografts; 20 mg/kg) | TGI (tumor growth inhibition) (32D KIT^D816V xenografts; 40 mg/kg) | mortality and body weight loss (32D KIT^D816V xenografts) | suppression of growth of 32D KIT^D816V xenografts (32D KIT^D816V xenografts; high dose group 100 mg/kg) |
| --- | --- | --- | --- | --- | --- | --- | --- | --- | --- | --- | --- | --- |
| Cc1ccc(C(=O)NCc2ccsc2)cc1C#Cc1cn(C(C)C)c2ncnc(N)c12 [Compound 54] | 0.09 nM | 1.1 nM | 0.8 nM | > 1000 nmol/L | potent inhibition effects | 29.9% | 1280 ng·h/mL | 2.29 h | 45% | 71% | no mortality or obvious body weight loss |  |
| COCCn1cc(C#Cc2cc(C(=O)NCc3ccsc3)ccc2C)c2c(N)ncnc21 [Compound 57] |  |  |  |  | potent inhibition effects |  | 233 ng·h/mL | 1.34 h |  |  | no mortality or obvious body weight loss | 50% |
| CCn1c(=O)c(-c2cc(NC(=O)Nc3ccccc3)c(F)cc2Br)cc2cnc(NC)cc21 [Ripretinib, ripretinib, reference compound] |  |  |  |  |  |  |  |  |  |  | no mortality or obvious body weight loss |  |
